Results: ChEMBL document CHEMBL1156362, “Antimalarial (+)-trans-hexahydrodibenzopyran derivatives from Machaerium multiflorum” (J Nat Prod, 2001)
≈ marks a conversion by molar mass, not a printed value.

Key:
Staphylococcus aureus [1] = test: Antibacterial activity against methicillin-resistant Staphylococcus aureus ATCC 33591 after 48 hrs by microplate assay; type: functional, organism-based
Outline: (§1)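 IC50 values were read from a modified 96-well microplate growth-inhibition assay against ATCC strains: C. neoformans 90113, S. aureus 6535 and methicillin-resistant S. aureus 33591. Positive controls were amphotericin B and tetracycline, and DMSO served as the negative control.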

Cryptococcus neoformans = test: […] activity against Cryptococcus neoformans ATCC 90113 after 48 hrs by microplate assay; type: functional, organism-based; outline: as §1
Staphylococcus aureus [2] = test: Antibacterial activity against Staphylococcus aureus ATCC 6535 after 48 hrs by microplate assay; type: functional, organism-based; outline: as §1
[3] = Selectivity index, ratio of IC50 for african green monkey (Cercopithecus aethiops) Vero cells to IC50 for chloroquine-resistant Plasmodium falciparum W2; type: toxicity, cell-based; conditions: read-out: Ratio IC50
[4] = Selectivity index, ratio of IC50 for african green monkey (Cercopithecus aethiops) Vero cells to IC50 for chloroquine-sensitive Plasmodium falciparum D6; type: toxicity, cell-based; conditions: read-out: Ratio IC50
[5] = target: Cannabinoid receptor 1 (Homo sapiens) (UniProt P21554); test: Displacement of [3H]CP-55940 from human recombinant CB1 receptor expressed in HEK293 cells at 1 uM; type: cell-based
Outline: (§2)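 Radioligand binding assay for the CB1 site, using human recombinant HEK-293 cells as the receptor source. Compounds were screened in a primary assay at 1 and 0.1 µM and expressed as % affinity. A response above 50% of maximum stimulation or inhibition counted as significant. WIN-55,212-2 was the reference, with DMSO as placebo.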

Plasmodium falciparum [6] = test: Antimalarial activity against chloroquine-sensitive Plasmodium falciparum D6 by LDH reporter assay; type: functional, organism-based
[7] = target: Cannabinoid receptor 1 (Homo sapiens) (UniProt P21554); test: Displacement of [3H]CP-55940 from human recombinant CB1 receptor expressed in HEK293 cells at 0.1 uM; type: cell-based; outline: as §2
Plasmodium falciparum [8] = test: Antimalarial activity against chloroquine-resistant Plasmodium falciparum W2 by LDH reporter assay; type: functional, organism-based
[9] = Cryptococcus neoformans, ATCC 90113, 48 h, read-out: IC50
[10] = Staphylococcus aureus, ATCC 33591, 48 h, read-out: IC50
[11] = Staphylococcus aureus, ATCC 6535, 48 h, read-out: IC50

Cannabinoid receptor 1 (Homo sapiens), sequence (P21554 whole entry): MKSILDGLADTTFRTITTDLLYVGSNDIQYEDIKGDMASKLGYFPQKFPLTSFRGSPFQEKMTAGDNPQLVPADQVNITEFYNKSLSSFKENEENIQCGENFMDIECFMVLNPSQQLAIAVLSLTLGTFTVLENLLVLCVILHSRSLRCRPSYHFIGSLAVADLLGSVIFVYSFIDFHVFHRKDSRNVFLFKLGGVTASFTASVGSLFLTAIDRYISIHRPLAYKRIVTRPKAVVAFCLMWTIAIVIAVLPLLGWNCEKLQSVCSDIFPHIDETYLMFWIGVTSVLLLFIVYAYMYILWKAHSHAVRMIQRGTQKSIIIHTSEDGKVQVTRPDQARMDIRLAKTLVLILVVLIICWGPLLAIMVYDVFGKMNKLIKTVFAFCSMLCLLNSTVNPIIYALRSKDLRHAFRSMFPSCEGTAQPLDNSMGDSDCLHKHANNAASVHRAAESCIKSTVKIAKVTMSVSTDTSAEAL

| SMILES | IC50 (Staphylococcus aureus [1]) | IC50 (Cryptococcus neoformans; [9]) [µg/mL] | IC50 (Staphylococcus aureus [2]) | selectivity ratio [3] | selectivity ratio [4] | Activity [5] [%] | IC50 (Staphylococcus aureus [1]; [10]) [µg/mL] | IC50 (Plasmodium falciparum [6]) [µg/mL] | IC50 (Staphylococcus aureus [2]; [11]) [µg/mL] | Activity [7] [%] | IC50 (Plasmodium falciparum [8]) [µg/mL] | IC50 (Cryptococcus neoformans) |
| --- | --- | --- | --- | --- | --- | --- | --- | --- | --- | --- | --- | --- |
| C[C@@H]1[C@H](O)[C@@H](C)/C=C/C=C/C=C/C=C/C=C/C=C/C=C/[C@H](O[C@@H]2O[C@H](C)[C@@H](O)[C@H](N)[C@@H]2O)C[C@@H]2O[C@](O)(C[C@@H](O)C[C@@H](O)[C@H](O)CC[C@@H](O)C[C@@H](O)CC(=O)O[C@H]1C)C[C@H](O)[C@H]2C(=O)O [AMPHOTERICIN B] | Not Active | 0.375 (≈ 0.406 µM) | Not Active |  |  |  |  |  |  |  |  |  |
| C[C@@H]1CC[C@H]2[C@@H](C)C(=O)O[C@@H]3O[C@@]4(C)CC[C@@H]1[C@]32OO4 [ARTEMISININ] |  |  |  | > 1080 | > 952 |  |  |  |  |  |  |  |
| C[C@H]1CC[C@H]2[C@H](C1)c1c(O)cc(/C=C/c3ccccc3)cc1OC2(C)C [MACHAERIOL A] |  | 50 (≈ 143 µM) |  | > 7.9 | > 3.2 | 7 | 10 (≈ 28.7 µM) | 1.5 (≈ 4.3 µM) | 15 (≈ 43 µM) | 10 | 0.6 (≈ 1.72 µM) |  |
| C[C@H]1CC[C@H]2[C@H](C1)c1c(O)cc(-c3cc4ccccc4o3)cc1OC2(C)C [MACHAERIOL B] |  |  |  | > 40 | > 6.6 | -3 | 4.5 (≈ 12.4 µM) | 0.72 (≈ 1.99 µM) | 5 (≈ 13.8 µM) | 3 | 0.12 (≈ 0.331 µM) | Not Active |
| CN(C)[C@@H]1C(O)=C(C(N)=O)C(=O)[C@@]2(O)C(O)=C3C(=O)c4c(O)cccc4[C@@](C)(O)[C@H]3C[C@@H]12 [TETRACYCLINE] |  |  |  |  |  |  | 0.15 (≈ 0.338 µM) |  | 0.15 (≈ 0.338 µM) |  |  |  |
